ChEMBL document CHEMBL4689842, “EUbOPEN Chemogenomics Library wave 1” (2021)

System: U2OS
Test: Multiplex assay against U2OS
Type: toxicity, cell-based
Conditions: human
Summary of the method: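 Phenotypes for tubulin, mitochondrial mass and membrane permeability are expressed as per cents of healthy-nucleus cells. Cells were stained live at seeding with Hoechst33342, BioTracker Green Microtubule Cytoskeleton Dye, MitoTracker Red and Annexin V Alexa Fluor 680, then imaged after compound addition on a CQ1 microscope at 37°C and 5% CO2. Machine-learning gating in CellPathfinder separated Hoechst high-intensity objects from normal cells, divided normal cells by nuclear state (healthy, pyknosed, fragmented) and divided pyknosed cells into mitotic or apoptotic.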

[1] = 12 h, 1 µM, compound concentration 1 uM, replicate 1
[2] = 12 h, 1 µM, compound concentration 1 uM, replicate 2
[3] = 12 h, 10 µM, compound concentration 10 uM, replicate 1
[4] = 12 h, 10 µM, compound concentration 10 uM, replicate 2
[5] = 24 h, 1 µM, compound concentration 1 uM, replicate 1
[6] = 24 h, 1 µM, compound concentration 1 uM, replicate 2
[7] = 24 h, 10 µM, compound concentration 10 uM, replicate 1
[8] = 24 h, 10 µM, compound concentration 10 uM, replicate 2
[9] = 48 h, 1 µM, compound concentration 1 uM, replicate 1
[10] = 48 h, 1 µM, compound concentration 1 uM, replicate 2
[11] = 48 h, 10 µM, compound concentration 10 uM, replicate 1
[12] = 48 h, 10 µM, compound concentration 10 uM, replicate 2

C=CC(=O)Nc1cccc(Sc2nc(Nc3ccc(N4CCN(C)CC4)cc3)ncc2Cl)c1
Population Apoptotic (%) [1]: 99%
Population Fragmented Nuclei (%) [1]: 5%
Population Healthy Nuclei (%) [1]: 3%
Population Hoechst High Intensity Objects (%) [1]: 10%
Population Membrane Permeable-Phenotype (%) [1]: 100%
Population Mitochondria Different-Phenotype (%) [1]: 100%
Population Mitotic Cells (%) [1]: 0%
Population Normal (%) [1]: 89%
Population Pyknosed Nuclei (%) [1]: 91%
Population Tubulin-Different-Phenotype (%) [1]: 100%
Total Cell Count [1]: 197
Population Apoptotic (%) [2]: 95%
Population Fragmented Nuclei (%) [2]: 16%
Population Healthy Nuclei (%) [2]: 11%
Population Hoechst High Intensity Objects (%) [2]: 14%
Population Mitotic Cells (%) [2]: 5%
Population Normal (%) [2]: 85%
Population Pyknosed Nuclei (%) [2]: 71%
Total Cell Count [2]: 119
Population Apoptotic (%) [3]: 28%
Population Fragmented Nuclei (%) [3]: 5%
Population Healthy Nuclei (%) [3]: 83%
Population Hoechst High Intensity Objects (%) [3]: 1%
Population Membrane Permeable-Phenotype (%) [3]: 32%
Population Mitochondria Different-Phenotype (%) [3]: 11%
Population Mitotic Cells (%) [3]: 71%
Population Normal (%) [3]: 98%
Population Pyknosed Nuclei (%) [3]: 10%
Population Tubulin-Different-Phenotype (%) [3]: 25%
Total Cell Count [3]: 175
Population Apoptotic (%) [4]: 44%
Population Fragmented Nuclei (%) [4]: 8%
Population Healthy Nuclei (%) [4]: 82%
Population Hoechst High Intensity Objects (%) [4]: 14%
Population Membrane Permeable-Phenotype (%) [4]: 25%
Population Mitochondria Different-Phenotype (%) [4]: 10%
Population Mitotic Cells (%) [4]: 55%
Population Normal (%) [4]: 85%
Population Pyknosed Nuclei (%) [4]: 8%
Population Tubulin-Different-Phenotype (%) [4]: 33%
Total Cell Count [4]: 115
Population Apoptotic (%) [5]: 96%
Population Fragmented Nuclei (%) [5]: 10%
Population Hoechst High Intensity Objects (%) [5]: 7%
Population Mitochondria Different-Phenotype (%) [5]: 96%
Population Mitotic Cells (%) [5]: 3%
Population Normal (%) [5]: 92%
Population Pyknosed Nuclei (%) [5]: 50%
Total Cell Count [5]: 237
Population Apoptotic (%) [6]: 100%
Population Fragmented Nuclei (%) [6]: 21%
Population Healthy Nuclei (%) [6]: 38%
Population Hoechst High Intensity Objects (%) [6]: 15%
Population Membrane Permeable-Phenotype (%) [6]: 100%
Population Mitochondria Different-Phenotype (%) [6]: 100%
Population Mitotic Cells (%) [6]: 0%
Population Normal (%) [6]: 84%
Population Pyknosed Nuclei (%) [6]: 40%
Population Tubulin-Different-Phenotype (%) [6]: 100%
Total Cell Count [6]: 127
Population Apoptotic (%) [7]: 42%
Population Fragmented Nuclei (%) [7]: 6%
Population Healthy Nuclei (%) [7]: 82%
Population Hoechst High Intensity Objects (%) [7]: 1%
Population Membrane Permeable-Phenotype (%) [7]: 24%
Population Mitochondria Different-Phenotype (%) [7]: 13%
Population Mitotic Cells (%) [7]: 57%
Population Normal (%) [7]: 98%
Population Pyknosed Nuclei (%) [7]: 11%
Population Tubulin-Different-Phenotype (%) [7]: 18%
Total Cell Count [7]: 158
Population Apoptotic (%) [8]: 72%
Population Fragmented Nuclei (%) [8]: 7%
Population Hoechst High Intensity Objects (%) [8]: 12%
Population Membrane Permeable-Phenotype (%) [8]: 23%
Population Mitochondria Different-Phenotype (%) [8]: 15%
Population Mitotic Cells (%) [8]: 27%
Population Normal (%) [8]: 87%
Population Pyknosed Nuclei (%) [8]: 9%
Population Tubulin-Different-Phenotype (%) [8]: 22%
Total Cell Count [8]: 103

CNC(=O)Nc1ccc(-c2nc(N3CC4CCC(C3)O4)c3cnn(C4CCC5(CC4)OCCO5)c3n2)cc1
Population Apoptotic (%) [1]: 22%
Population Fragmented Nuclei (%) [1]: 24%
Population Healthy Nuclei (%) [1]: 59%
Population Hoechst High Intensity Objects (%) [1]: 13%
Population Membrane Permeable-Phenotype (%) [1]: 5%
Population Mitochondria Different-Phenotype (%) [1]: 11%
Population Mitotic Cells (%) [1]: 77%
Population Normal (%) [1]: 86%
Population Pyknosed Nuclei (%) [1]: 15%
Population Tubulin-Different-Phenotype (%) [1]: 26%
Total Cell Count [1]: 90
Population Apoptotic (%) [2]: 0%
Population Fragmented Nuclei (%) [2]: 28%
Population Healthy Nuclei (%) [2]: 55%
Population Hoechst High Intensity Objects (%) [2]: 10%
Population Mitochondria Different-Phenotype (%) [2]: 13%
Population Mitotic Cells (%) [2]: 100%
Population Normal (%) [2]: 89%
Population Pyknosed Nuclei (%) [2]: 16%
Population Tubulin-Different-Phenotype (%) [2]: 18%
Total Cell Count [2]: 54
Population Apoptotic (%) [3]: 40%
Population Fragmented Nuclei (%) [3]: 26%
Population Healthy Nuclei (%) [3]: 31%
Population Hoechst High Intensity Objects (%) [3]: 13%
Population Membrane Permeable-Phenotype (%) [3]: 11%
Population Mitochondria Different-Phenotype (%) [3]: 88%
Population Mitotic Cells (%) [3]: 59%
Population Normal (%) [3]: 87%
Population Pyknosed Nuclei (%) [3]: 42%
Population Tubulin-Different-Phenotype (%) [3]: 96%
Total Cell Count [3]: 66
Population Apoptotic (%) [4]: 25%
Population Fragmented Nuclei (%) [4]: 13%
Population Healthy Nuclei (%) [4]: 54%
Population Hoechst High Intensity Objects (%) [4]: 6%
Population Membrane Permeable-Phenotype (%) [4]: 36%
Population Mitochondria Different-Phenotype (%) [4]: 75%
Population Mitotic Cells (%) [4]: 75%
Population Normal (%) [4]: 93%
Population Pyknosed Nuclei (%) [4]: 32%
Total Cell Count [4]: 107
Population Apoptotic (%) [5]: 30%
Population Fragmented Nuclei (%) [5]: 28%
Population Healthy Nuclei (%) [5]: 52%
Population Hoechst High Intensity Objects (%) [5]: 19%
Population Membrane Permeable-Phenotype (%) [5]: 0%
Population Mitochondria Different-Phenotype (%) [5]: 14%
Population Mitotic Cells (%) [5]: 70%
Population Normal (%) [5]: 80%
Population Pyknosed Nuclei (%) [5]: 18%
Population Tubulin-Different-Phenotype (%) [5]: 14%
Total Cell Count [5]: 98
Population Apoptotic (%) [6]: 25%
Population Fragmented Nuclei (%) [6]: 19%
Population Healthy Nuclei (%) [6]: 64%
Population Hoechst High Intensity Objects (%) [6]: 18%
Population Membrane Permeable-Phenotype (%) [6]: 8%
Population Mitochondria Different-Phenotype (%) [6]: 6%
Population Mitotic Cells (%) [6]: 75%
Population Normal (%) [6]: 81%
Population Pyknosed Nuclei (%) [6]: 16%
Population Tubulin-Different-Phenotype (%) [6]: 23%
Total Cell Count [6]: 55
Population Apoptotic (%) [7]: 51%
Population Fragmented Nuclei (%) [7]: 25%
Population Healthy Nuclei (%) [7]: 35%
Population Hoechst High Intensity Objects (%) [7]: 10%
Population Membrane Permeable-Phenotype (%) [7]: 10%
Population Mitochondria Different-Phenotype (%) [7]: 89%
Population Mitotic Cells (%) [7]: 48%
Population Normal (%) [7]: 90%
Population Pyknosed Nuclei (%) [7]: 38%
Population Tubulin-Different-Phenotype (%) [7]: 93%
Total Cell Count [7]: 66
Population Apoptotic (%) [8]: 41%
Population Fragmented Nuclei (%) [8]: 8%
Population Healthy Nuclei (%) [8]: 42%
Population Hoechst High Intensity Objects (%) [8]: 6%
Population Membrane Permeable-Phenotype (%) [8]: 44%
Population Mitochondria Different-Phenotype (%) [8]: 84%
Population Mitotic Cells (%) [8]: 58%
Population Normal (%) [8]: 93%
Population Pyknosed Nuclei (%) [8]: 49%
Population Tubulin-Different-Phenotype (%) [8]: 96%
Total Cell Count [8]: 90
Population Apoptotic (%) [9]: 50%
Population Fragmented Nuclei (%) [9]: 39%
Population Healthy Nuclei (%) [9]: 49%
Population Hoechst High Intensity Objects (%) [9]: 18%
Population Membrane Permeable-Phenotype (%) [9]: 3%
Population Mitochondria Different-Phenotype (%) [9]: 7%
Population Mitotic Cells (%) [9]: 50%
Population Normal (%) [9]: 81%
Population Pyknosed Nuclei (%) [9]: 11%
Population Tubulin-Different-Phenotype (%) [9]: 19%
Total Cell Count [9]: 93
Population Apoptotic (%) [10]: 36%
Population Fragmented Nuclei (%) [10]: 14%
Population Healthy Nuclei (%) [10]: 55%
Population Hoechst High Intensity Objects (%) [10]: 14%
Population Membrane Permeable-Phenotype (%) [10]: 5%
Population Mitochondria Different-Phenotype (%) [10]: 14%
Population Mitotic Cells (%) [10]: 63%
Population Normal (%) [10]: 85%
Population Pyknosed Nuclei (%) [10]: 30%
Population Tubulin-Different-Phenotype (%) [10]: 37%
Total Cell Count [10]: 56
Population Apoptotic (%) [11]: 64%
Population Fragmented Nuclei (%) [11]: 29%
Population Healthy Nuclei (%) [11]: 23%
Population Hoechst High Intensity Objects (%) [11]: 12%
Population Membrane Permeable-Phenotype (%) [11]: 26%
Population Mitochondria Different-Phenotype (%) [11]: 94%
Population Mitotic Cells (%) [11]: 35%
Population Normal (%) [11]: 87%
Population Pyknosed Nuclei (%) [11]: 47%
Population Tubulin-Different-Phenotype (%) [11]: 94%
Total Cell Count [11]: 65
Population Apoptotic (%) [12]: 43%
Population Fragmented Nuclei (%) [12]: 11%
Population Healthy Nuclei (%) [12]: 29%
Population Hoechst High Intensity Objects (%) [12]: 16%
Population Membrane Permeable-Phenotype (%) [12]: 40%
Population Mitochondria Different-Phenotype (%) [12]: 80%
Population Mitotic Cells (%) [12]: 56%
Population Normal (%) [12]: 83%
Population Pyknosed Nuclei (%) [12]: 58%
Population Tubulin-Different-Phenotype (%) [12]: 93%
Total Cell Count [12]: 74
